Measurements reported in ChEMBL document CHEMBL1157606, “Acylated phenylethanoid oligoglycosides with hepatoprotective activity from the desert plant Cistanche tubulosa” (Bioorg Med Chem, 2010).

Experiments:
Hepatocyte = assay: Hepatoprotective activity in ddY mouse primary cultured hepatocytes assessed as inhibition of D-galactosamine-induced cytotoxicity after 44 hrs by MTT assay; format: functional, cell-based
Procedure, shortened: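 Hepatocytes isolated from male ddY mice (30–35 g) by collagenase perfusion; 4 × 10^4 cells/well in William's E with 10% FBS, pre-cultured 4 h at 37 °C, 5% CO2, then 44 h with D-GalN (2 mM) ± sample. MTT (4 h); formazan in isopropanol/0.04 M HCl, OD 570 nm (ref 655 nm). Inhibition % = (sample − control)/(normal − control) × 100.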

L929 = assay: Cytoprotective activity in mouse L929 cells assessed as inhibition of TNF-alpha-induced cytotoxicity after 44 hrs by MTT assay; format: functional, cell-based; conditions: L929, 44 h
Procedure, shortened: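 L929 cells kept in MEM with 10% FBS and non-essential amino acids at 37 °C, 5% CO2; seeded 3 × 10^4 cells/well, exposed 44 h to TNF-α (20 ng/mL) with or without sample (DMSO, final 0.5%). Viability by MTT: formazan dissolved in acidic isopropanol, OD 570 nm (ref 655 nm). Inhibition % = (sample − control)/(normal − control) × 100.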

Mus musculus [1] = assay: Hepatoprotective activity against D-galactosamine/lipopolysaccharide-induced liver injury in ddY mouse assessed as inhibition of increase in sAST level at 25 mg/kg, po administered 1 hr before D-GalN/LPS challenge measured after 10 hrs; format: functional
Procedure, shortened: (§1)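 Male ddY mice (25–30 g), fasted 20 h. Sample suspended in 5% gum arabic, given orally at 10 mL/kg 1 h before i.p. D-GalN (350 mg/kg) plus LPS (10 μg/kg) in saline. Vehicle controls dosed alike. Blood from infraorbital venous plexus at 10 h; sAST and sALT by Reitman–Frankel method. Hydrocortisone as reference.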

Mus musculus [2] = assay: Hepatoprotective activity against D-galactosamine/lipopolysaccharide-induced liver injury in ddY mouse assessed as inhibition of increase in sAST level at 100 mg/kg, po administered 1 hr before D-GalN/LPS challenge measured after 10 hrs; format: functional; procedure, shortened: as §1
Mus musculus [3] = assay: Hepatoprotective activity against D-galactosamine/lipopolysaccharide-induced liver injury in ddY mouse assessed as inhibition of increase in sALT level at 25 mg/kg, po administered 1 hr before D-GalN/LPS challenge measured after 10 hrs; format: functional; procedure, shortened: as §1
Mus musculus [4] = assay: Hepatoprotective activity against D-galactosamine/lipopolysaccharide-induced liver injury in ddY mouse assessed as inhibition of increase in sALT level at 100 mg/kg, po administered 1 hr before D-GalN/LPS challenge measured after 10 hrs; format: functional; procedure, shortened: as §1
[5] = system: Peritoneal macrophage cell; assay: Inhibition of LPS-induced nitric oxide production in ddY mouse peritoneal macrophages; format: functional, cell-based
[6] = system: Peritoneal macrophage cell; assay: Inhibition of LPS-induced TNFalpha production in ddY mouse peritoneal macrophages; format: functional, cell-based
Procedure, shortened: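 Thioglycollate-elicited peritoneal macrophages from male ddY mice, 5 × 10^5 cells/well in RPMI 1640 with 5% FBS, 1 h pre-culture, nonadherent cells washed off. Compound (DMSO, final 0.5%) added 10 min before LPS (medium containing 10 μg/mL), 4 h incubation; TNF-α in medium by ELISA.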

Mus musculus [7] = assay: Hepatoprotective activity against D-galactosamine/lipopolysaccharide-induced liver injury in ddY mouse assessed as inhibition of increase in sAST level at 10 mg/kg, po administered 1 hr before D-GalN/LPS challenge measured after 10 hrs; format: functional; procedure, shortened: as §1
Mus musculus [8] = assay: Hepatoprotective activity against D-galactosamine/lipopolysaccharide-induced liver injury in ddY mouse assessed as inhibition of increase in sALT level at 10 mg/kg, po administered 1 hr before D-GalN/LPS challenge measured after 10 hrs; format: functional; procedure, shortened: as §1

C[C@@H]1O[C@@H](O[C@@H]2[C@@H](O)[C@H](OCCc3ccc(O)c(O)c3)O[C@H](CO)[C@H]2OC(=O)/C=C/c2ccc(O)c(O)c2)[C@H](O)[C@H](O)[C@H]1O [ACETOSIDE]
IC50 (Hepatocyte): 4.6 µM | IC50 (L929): 17.8 µM | inhibition in vivo at 25 mg/kg (Mus musculus [1]): 51.3% | inhibition in vivo at 100 mg/kg (Mus musculus [2]): 68.5% | inhibition in vivo at 25 mg/kg (Mus musculus [3]): 44.4% | inhibition in vivo at 100 mg/kg (Mus musculus [4]): 59.5% | IC50 [5]: > 100 µM | IC50 [6]: > 100 µM

C[C@H]1O[C@H](O[C@@H]2[C@@H](O)[C@H](OCCc3ccc(O)c(O)c3)O[C@H](CO[C@H]3O[C@@H](CO)[C@H](O)[C@@H](O)[C@@H]3O)[C@H]2OC(=O)/C=C/c2ccc(O)c(O)c2)[C@@H](O)[C@@H](O)[C@@H]1O [ECHINACOSIDE]
IC50 (Hepatocyte): 10.2 µM | IC50 (L929): 31.1 µM | inhibition in vivo at 25 mg/kg (Mus musculus [1]): 61.2% | inhibition in vivo at 100 mg/kg (Mus musculus [2]): 66.7% | inhibition in vivo at 25 mg/kg (Mus musculus [3]): 43.8% | inhibition in vivo at 100 mg/kg (Mus musculus [4]): 52% | IC50 [5]: > 100 µM | IC50 [6]: > 100 µM

C[C@@H]1O[C@@H](O[C@@H]2[C@@H](O)[C@H](OCCc3ccc(O)c(O)c3)O[C@H](COC(=O)/C=C/c3ccc(O)c(O)c3)[C@H]2O)[C@H](O)[C@H](O)[C@H]1O [ISOACTEOSIDE]
IC50 (Hepatocyte): 5.3 µM | IC50 (L929): 22.7 µM | inhibition in vivo at 25 mg/kg (Mus musculus [1]): 46.1% | inhibition in vivo at 100 mg/kg (Mus musculus [2]): 70.9% | inhibition in vivo at 25 mg/kg (Mus musculus [3]): 40.2% | inhibition in vivo at 100 mg/kg (Mus musculus [4]): 58.7% | IC50 [5]: > 100 µM | IC50 [6]: > 100 µM

COc1cc(C2Oc3cc([C@H]4Oc5cc(O)cc(O)c5C(=O)[C@@H]4O)ccc3OC2CO)ccc1O (stereo partly drawn) [SILIBININ]
IC50 (Hepatocyte): 38.8 µM | IC50 (L929): 60.4 µM

C[C@]12CCC(=O)C=C1CC[C@@H]1[C@@H]2[C@@H](O)C[C@@]2(C)[C@H]1CC[C@]2(O)C(=O)CO [HYDROCORTISONE]
inhibition in vivo at 10 mg/kg (Mus musculus [7]): 94.2% | inhibition in vivo at 10 mg/kg (Mus musculus [8]): 97.7%
